Measurements: ChEMBL document CHEMBL1129605, “Synthesis, structure-activity relationships, and molecular modeling studies of N-(indol-3-ylglyoxylyl)benzylamine derivatives acting at the benzodiazepine receptor” (J Med Chem, 1996)

Tests used:
[1] = molecular target: T1, GABA-A receptor; anion channel (Bos taurus) (UniProt P10063+P08220+P20237+P08219+P10064+P22300); experiment: Gamma AminoButyric Acid(GABA) ratio is the Ki without GABA / Ki with GABA; format: protein-complex assay
Outline: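 Ki for [3H]flunitrazepam displacement from bovine cortical membranes determined both without and with GABA. The ratio is Ki without GABA divided by Ki with GABA.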

[2] = molecular target: GABA-A receptor; anion channel; experiment: In vitro inhibition of [3H]- flunitrazepam binding to GABA-A benzodiazepine receptor of bovine cortical membranes; set-up: species or system Bos taurus
Outline: (§1)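 Filtration binding of [3H]flunitrazepam to bovine cerebral cortex membranes, freeze–thawed and washed in 50 mM Tris-citrate pH 7.4. […] IC50 taken from log-probit plots and converted to Ki, mean ± SEM of three determinations.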

[3] = molecular target: T1, GABA-A receptor; anion channel (Bos taurus); experiment: In vitro inhibition of [3H]- flunitrazepam binding to GABA-A central benzodiazepine receptor of bovine cortical membranes at 10 uM; outline: as §1
[4] = molecular target: T1, GABA-A receptor; anion channel (Bos taurus); experiment: Specific [35S]- TBPS binding at high affinity site loated near chloride channel of GABA-A receptor chloride complex; format: protein-complex assay; set-up: concentration or dose not given beside the values
Outline: (§2)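 Bovine cerebral cortex membranes, freeze–thawed and washed in 50 mM Tris-citrate pH 7.4, incubated with 5 nM [35S]TBPS for 90 min at 25 °C in the same buffer plus 200 mM KBr and 0.1 mM EDTA. Compounds tested at 0.5 μM in ethanol (≤0.2%) with 1 μM GABA present. Nonspecific binding taken with 600 μM picrotoxinin. Bound ligand collected by filtration and counted by scintillation.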

[5] = molecular target: T1, GABA-A receptor; anion channel (Bos taurus); experiment: Inhibition of [3H]- flunitrazepam binding to GABA-A central benzodiazepine receptor of bovine cortical membranes at 10 uM; outline: as §1
[6] = Partition coefficient of compound; format: physicochemical; details: octanol/water
Outline: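 Shake-flask partition at room temperature between octanol and phosphate buffer pH 7.4. Solute measured spectrophotometrically in both phases, with phase volumes adjusted so each phase held enough compound. Run at four different solute concentrations.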

[7] = molecular target: T1, GABA-A receptor; anion channel (Bos taurus); experiment: In vitro displacement of [35S]-TBPS binding from GABA-A receptor relative to clonazepam; format: protein-complex assay; outline: as §2

Structure (SMILES)	GABA ratio [1]	Ki [2]	inhibition [3]	inhibition [5]	further results
COc1cccc(CNC(=O)C(=O)c2c[nH]c3ccc(Cl)cc23)c1	0.79	162 nM	89%		
COc1ccc(CNC(=O)C(=O)c2c[nH]c3ccc(Cl)cc23)cc1OC	0.82	30 nM	94%		
O=C(NCc1cccc(O)c1)C(=O)c1c[nH]c2ccc([N+](=O)[O-])cc12	1.32	65 nM		95%	Activity [4]: 50%
O=C(NCc1ccccc1)C(=O)c1c[nH]c2ccc(Cl)cc12	0.95	490 nM		34%	
O=C(NCc1cccc(Cl)c1)C(=O)c1c[nH]c2ccc([N+](=O)[O-])cc12			0%		
COc1cc(CNC(=O)C(=O)c2c[nH]c3ccc(Cl)cc23)ccc1O	1.03	27 nM	99%		
COc1ccc(CNC(=O)C(=O)c2c[nH]c3ccc([N+](=O)[O-])cc23)cc1OC	1	11 nM	97%		Activity [4]: 31%
O=C(NCc1cccc(Cl)c1)C(=O)c1c[nH]c2ccccc12	0.95	160 nM	96%		
COc1cc(CNC(=O)C(=O)c2c[nH]c3ccc([N+](=O)[O-])cc23)ccc1O	1.07	13 nM	100%		Activity [4]: 27%
O=C(Nc1ccc(O)cc1)C(=O)c1c[nH]c2ccc([N+](=O)[O-])cc12	1	1800 nM		76%	
O=C(NCc1ccc(O)c(O)c1)C(=O)c1c[nH]c2ccc(Cl)cc12	1.33	180 nM	96%		
O=C(NCc1ccccc1)C(=O)c1c[nH]c2ccc([N+](=O)[O-])cc12	1	117 nM		55%	
COc1ccc(CNC(=O)C(=O)c2cn(C)c3ccccc23)cc1OC	0.88	2700 nM	70%		
O=C(NCc1ccc(Cl)cc1)C(=O)c1c[nH]c2ccc([N+](=O)[O-])cc12			2%		
O=C(NCCCc1ccccc1)C(=O)c1c[nH]c2ccc([N+](=O)[O-])cc12				52%	
COc1ccc(NC(=O)C(=O)c2c[nH]c3ccccc23)cc1				0%	
COc1cc(CNC(=O)C(=O)c2c[nH]c3ccccc23)ccc1O	1	140 nM	96%		
COc1ccc(CNC(=O)C(=O)c2c[nH]c3ccccc23)cc1	1	163 nM		97%	
Cn1cc(C(=O)C(=O)NCc2cccc(O)c2)c2ccccc21				17%	

Structure (SMILES)	GABA ratio [1]	Ki [2]	inhibition [3]	inhibition [5]	further results
O=C(NCc1cccc(O)c1)C(=O)c1c[nH]c2ccccc12	1.25	820 nM		91%	
O=C(NCc1cccc(Cl)c1)C(=O)c1c[nH]c2ccc(Cl)cc12			14%		
COc1ccc(CNC(=O)C(=O)c2c[nH]c3ccc([N+](=O)[O-])cc23)cc1	1.06	53 nM		71%	logP [6]: 2.17; Activity [4]: 2%
O=C(NCc1ccc(Cl)cc1)C(=O)c1c[nH]c2ccc(Cl)cc12			38%		
COc1cccc(CNC(=O)C(=O)c2c[nH]c3ccccc23)c1	0.74	290 nM	97%		
O=C(NCc1ccc(Cl)cc1)C(=O)c1c[nH]c2ccccc12	1.03	67 nM	99%		Activity [4]: 27%
O=C(NCCCc1ccccc1)C(=O)c1c[nH]c2ccc(Cl)cc12				32%	
O=C1CN=C(c2ccccc2Cl)c2cc([N+](=O)[O-])ccc2N1					Activity [4]: 100%
O=C(NCc1ccccc1)C(=O)c1c[nH]c2ccccc12	0.87	120 nM		98%	Activity [4]: 29%
COc1ccc(CNC(=O)C(=O)c2c[nH]c3ccccc23)cc1OC	0.8	94 nM	99%		
O=C(NCc1ccc(O)c(O)c1)C(=O)c1c[nH]c2ccccc12	1.56	349 nM	95%		
O=C(NCc1ccc(F)cc1)C(=O)c1c[nH]c2ccccc12	1.16	52 nM	99%		logP [6]: 2.88; Activity [4]: 21%
CCOC(=O)c1ncn2c1CN(C)C(=O)c1cc(F)ccc1-2					Activity [4]: 15%
COc1cccc(CNC(=O)C(=O)c2c[nH]c3ccc([N+](=O)[O-])cc23)c1	0.91	38 nM	84%		Activity [4]: 10%
Cn1cc(C(=O)C(=O)NCc2ccc(Cl)cc2)c2ccccc21	1	1000 nM	86%		
O=C(NCc1ccccc1F)C(=O)c1c[nH]c2ccc(Cl)cc12			39%		
O=C(NCc1ccc(O)cc1)C(=O)c1c[nH]c2ccc(Cl)cc12	1.1	150 nM	98%		
O=C(NCc1ccc(O)cc1)C(=O)c1c[nH]c2ccc([N+](=O)[O-])cc12	1.05	12 nM		100%	Activity [7]: 10%; logP [6]: 2.67
O=C(NCc1ccccc1Cl)C(=O)c1c[nH]c2ccccc12	0.93	2600 nM	77%		

Structure (SMILES)	GABA ratio [1]	Ki [2]	inhibition [3]	inhibition [5]	further results
O=C(Nc1ccccc1)C(=O)c1c[nH]c2ccccc12				10%	
O=C(NCc1ccc(F)cc1)C(=O)c1c[nH]c2ccc(Cl)cc12			21%		
O=C(Nc1ccccc1)C(=O)c1c[nH]c2ccc([N+](=O)[O-])cc12				0%	
O=C(Nc1ccc(O)cc1)C(=O)c1c[nH]c2ccc(Cl)cc12				23%	
O=C(NCc1ccccc1Cl)C(=O)c1c[nH]c2ccc([N+](=O)[O-])cc12			48%		
O=C(NCc1ccccc1F)C(=O)c1c[nH]c2ccc([N+](=O)[O-])cc12			42%		
O=C(NCCCc1ccccc1)C(=O)c1c[nH]c2ccccc12	1	1260 nM	78%		
O=C(NCc1ccc(F)cc1)C(=O)c1c[nH]c2ccc([N+](=O)[O-])cc12			24%		
O=C(NCc1cccc(O)c1)C(=O)c1c[nH]c2ccc(Cl)cc12	1.45	570 nM		95%	
O=C(NCc1ccc(O)cc1)C(=O)c1c[nH]c2ccccc12	1.35	430 nM	96%		
O=C(NCc1ccc(O)c(O)c1)C(=O)c1c[nH]c2ccc([N+](=O)[O-])cc12	1.35	48 nM	98%		Activity [4]: 52%
COc1ccc(CNC(=O)C(=O)c2c[nH]c3ccc(Cl)cc23)cc1	1	107 nM		81%	
COc1ccc(NC(=O)C(=O)c2c[nH]c3ccc(Cl)cc23)cc1				10%	
COc1ccc(NC(=O)C(=O)c2c[nH]c3ccc([N+](=O)[O-])cc23)cc1				12%	
O=C(Nc1ccccc1)C(=O)c1c[nH]c2ccc(Cl)cc12				0%	
O=C(NCc1ccccc1F)C(=O)c1c[nH]c2ccccc12	0.86	660 nM	94%		
O=C(NCc1ccccc1Cl)C(=O)c1c[nH]c2ccc(Cl)cc12			40%		
O=C(Nc1ccc(O)cc1)C(=O)c1c[nH]c2ccccc12				65%	
